Shown are actives, neighbours in structure and some others; about 2.2% of the full set was active somewhere.
F-actin modifier – modifiers of cytoskeleton assembly. HUVEC TNFa F-actin phalloidin imaging, high content. inhibition, % at 2 µM. 91,000 compounds, 0.18% hits;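 active = inhibition above the batch mean plus 3 SD and confirmed as a hit by visual image inspection, cut at about 30% in these data, passing the limit was not always enough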
E-sel TNF inh – TNF alpha driven E-selectin expression inhibition. 120,000 compounds, 0.71% hits. inhibition, % at 2 µM. HUVEC TNFa-induced E-selectin immunofluorescence, high content;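 active = inhibition above the batch mean plus 3 SD, and confirmed as a hit on visual image review, cut at about 43% in these data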;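 also: 0% = TNF-stimulated DMSO wells and 100% = unstimulated control wells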
HIV Rev-RRE inh – inhibitors of HIV-1 Rev-RRE RNA interaction; 97,000 compounds, 0.79% hits; P05866; Rev peptide-RRE RNA binding, FRET; inhibition, % at 8 µM;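 active = inhibition above the screen-wide mean plus 3 SD, cut at about 35% in these data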;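 also: 0% = median DMSO wells and 100% = median Neomycin B control wells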
Target sequence (P05866 whole entry, looked up): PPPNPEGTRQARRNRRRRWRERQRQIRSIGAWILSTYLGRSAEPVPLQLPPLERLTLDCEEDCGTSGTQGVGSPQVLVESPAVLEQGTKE
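Probe or stimulus: fluorescein-Rev peptide as binding partner; assay system: Cy5-tagged RRE RNA duplex with fluorescein-tagged Rev peptide; timing: 5 min compound–RNA preincubation, then 15 min with peptide, 25 °C; medium: HEPES pH 7.5 buffer with KCl, MgCl2, NaCl and EDTA; signal: fluorescein-to-Cy5 FRET, 480 nm excitation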
PLK1 inh – PLK1 (human) kinase inhibition. P53350. recombinant PLK1 kinase, TR-FRET peptide phosphorylation. inhibition, % at 10 µM. 97,000 compounds, 0.53% hits;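 active = inhibition of 50% or more in the single-concentration screen; inactive = inhibition below 50%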;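 also: 0% = DMSO max control and 100% = H-89 dihydrochloride min control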
Target sequence (P53350 whole entry, looked up): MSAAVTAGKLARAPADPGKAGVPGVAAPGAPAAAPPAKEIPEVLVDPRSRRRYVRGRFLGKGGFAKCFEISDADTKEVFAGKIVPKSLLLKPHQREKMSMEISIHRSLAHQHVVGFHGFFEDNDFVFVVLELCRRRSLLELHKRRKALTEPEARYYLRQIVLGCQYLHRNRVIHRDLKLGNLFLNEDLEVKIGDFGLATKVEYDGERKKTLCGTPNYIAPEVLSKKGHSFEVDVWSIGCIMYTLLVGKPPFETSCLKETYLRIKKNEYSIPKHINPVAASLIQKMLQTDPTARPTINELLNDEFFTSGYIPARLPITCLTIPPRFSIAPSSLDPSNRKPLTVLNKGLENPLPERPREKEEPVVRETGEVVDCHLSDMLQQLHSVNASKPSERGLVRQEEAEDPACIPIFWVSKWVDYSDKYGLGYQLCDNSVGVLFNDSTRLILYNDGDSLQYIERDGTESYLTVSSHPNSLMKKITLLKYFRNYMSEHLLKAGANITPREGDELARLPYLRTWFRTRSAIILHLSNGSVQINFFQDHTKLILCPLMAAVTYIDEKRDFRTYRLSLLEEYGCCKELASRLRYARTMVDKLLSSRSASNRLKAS
FAK inh – FAK (human) kinase inhibition. biochemical FAK kinase activity assay. inhibition, %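 (tested at 7 µM)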. 97,000 compounds, 0.84% hits; in the data active = inhibition above about 19%;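 also: 0% = DMSO and 100% = reference compound high control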
Plk1 PBD FP – Plk1 (human) PBD binding inhibition; Plk1 PBD phosphopeptide binding, fluorescence polarization; 97,000 compounds, 0.13% hits; AID 693; P53350; inhibition, %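 (tested at about 20 µM)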; in the data active = inhibition above about 34%, passing the limit was not always enough
* marks the source's active call; other numbers are inactive results; · = not tested or not shown; [ ] = another dose, or the depositor's remark.

SMILES	F-actin modifier	E-sel TNF inh	HIV Rev-RRE inh	PLK1 inh	FAK inh	Plk1 PBD FP
O=C(CSc1ncn(-c2ccccc2)n1)Nc1ccc2c(c1)OCO2	·	20.2	·	·	·	·
CN=CC1=C(O)c2ccccc2C1=O	-35.1	·	2.0	-12.1	7.6	10.5
CCCCCCc1cc2cc(C(=O)NCc3ccccc3)c(=N)oc2cc1O	-2.6	-3.1	104.1*[fluorescence artefact?]	-16.3	0.5	-19.5
CCn1cc(S(=O)(=O)CC(=O)Nc2cc(C)ccc2C)c2ccccc21	8.4	62.0*	-1.1	7.7	-6.7	26.4
Cc1nn(-c2ccccc2)c(Cl)c1CN(C(=O)CCl)c1cccc2ccccc12	·	95.8*	·	·	·	·
O=C(NCCN1C(=O)CSC1=O)c1ccccc1	-1.0	68.6*	3.0	-6.0	4.6	-19.2
COC(=O)c1ccccc1NC1CC(=O)N(c2c(C)cccc2C)C1=O (stereo unspecified)	7.5	19.3	5.4	-9.4	0.7	5.6
CSC1=C(C#N)C(c2ccc(C(C)C)cc2)CC(=O)N1 (stereo unspecified)	·	·	6.9	66.1*	-5.5	2.5
CN1CC=C2C(C#N)=C(N)C(C#N)(C#N)C(c3ccsc3)C2C1 (stereo unspecified)	2.6	2.8	56.4*	2.8	0.4	-18.8
Cc1ccc(C(=O)CSc2nsc(C)c2C#N)cc1	74.0*	22.4	8.2	-3.6	-0.7	-15.2
O=c1cc(O)c2c(=O)n(-c3ccccc3)c3ccccc3c2o1	20.9	·	45.1*	-15.4	-8.8	-1.5
CN1C=CC2=C(C#N)C(N)C(C#N)(C#N)[C@H](c3ccccc3)[C@H]2C1 (stereo partly specified)	-1.6	-5.8	59.6*	-6.6	2.8	-10.9
COc1ccc(C(=O)NNC(=O)CN2CCC(n3nnc4cc(F)ccc43)CC2)cc1	·	4.6	·	·	·	·
Cc1c(C(=O)NCCCN2CCOCC2)oc2ccc(S(=O)(=O)N3CCOCC3)cc12	·	2.9	·	·	·	·
COc1ccccc1S(=O)(=O)Cc1ccc(C(=O)N2CCN(c3ccccn3)CC2)o1	·	-8.8	·	·	·	·
CCCNC(=O)c1ccc(OC)cc1OC	-23.4	1.8	0.1	20.2	-0.4	-12.7
CCN(CC)C(=O)c1c2c(nc3ccccc13)-c1ccccc1CC2	-33.8	·	3.8	-7.6	3.4	11.3
CCS(=O)(=O)CCSC1OC(COC(C)=O)C(OC(C)=O)C(OC(C)=O)C1OC(C)=O (stereo unspecified)	·	-18.0	·	·	·	·
Cc1ccccc1C1C(C#N)=C2NC(=O)c3c(sc4c3CCCCC4)N2C2=C1C(=O)CC(C)(C)C2 (stereo unspecified)	5.4	-18.5	39.5*	-10.5	-10.7	-51.3
COC(=O)CSc1nc2ccc(NC(=O)c3ccccc3C(=O)N3CCOCC3)cc2s1	·	-12.2	·	·	·	·
CCOc1ccc(CNC(=O)CCc2cn(Cc3ccccc3)c3ccccc23)cc1	·	-20.7	·	·	·	·
Cc1ccc(/C=C/C(=O)O)cc1S(=O)(=O)NCCO	27.0	54.0*	8.5	-5.1	-4.1	24.3
CCOc1cc2[nH]c(=O)n(CCCN3CCCC3=O)c(=O)c2cc1OCC	7.6	45.8*	9.1	-7.5	-4.9	-4.8
COC(=O)C1=NNC2(c3ccc(Cl)cc3)C(=O)N(c3ccccc3)C(=O)C12 (stereo unspecified)	·	21.9	·	·	·	·
CC(O)CNc1nc2ccccc2n1CC(=O)NC12CC3CC(CC(C3)C1)C2 (stereo unspecified)	·	-2.1	·	·	·	·
SMILES	F-actin modifier	E-sel TNF inh	HIV Rev-RRE inh	PLK1 inh	FAK inh	Plk1 PBD FP
CN(C)c1ccc(NC(=O)COC(=O)Cn2nnc3ccccc32)cc1	·	88.9*	·	·	·	·
CCN(CC)S(=O)(=O)c1ccc(NC(=O)CSc2nnc(-c3ccc(F)cc3)o2)cc1	-7.7	61.2*	10.8	-14.7	-0.4	-16.9
Cc1cc(N2CCCCC2)nc(NCc2ccccc2)n1	-2.5	72.3*	-2.8	-3.9	-5.0	-7.1
CCCCCSc1nnc2c(n1)OC(C)N(C(C)=O)c1ccccc1-2 (stereo unspecified)	·	·	5.7	57.2*	-0.3	22.0
O=c1[nH]cnc2sc3c(c12)CCCCC3	·	-34.7	·	·	·	·
CCCCNC(=O)CS(=O)Cc1nc(-c2cccc(Cl)c2)oc1C (stereo unspecified)	·	·	6.8	64.6*	1.9	-0.9
O=C(CN1CCN(c2ccccc2F)CC1)c1c[nH]c2ccccc12	-1.4	53.4*	3.2	-4.1	-3.8	-38.2
O=S(=O)(c1ccc(Cl)cc1)N1CCN(C(=S)Nc2ccccc2F)CC1	·	-30.5	·	·	·	·
N#C/C(=C\c1ccc(N2CCOCC2)o1)c1nc2ccccc2[nH]1	-1.6	20.4	135.8*[fluorescence artefact?]	-65.7	6.7	-223.1
CC(Cl)C(=O)c1c[nH]c2ccccc12 (stereo unspecified)	·	-3.1	·	·	·	·
Cc1ccc(-c2ccc(=O)n(CC(=O)NCc3ccco3)n2)cc1	56.7	-17.4	-0.5	-9.9	-2.5	-22.4
CN(C)CCCNc1ncnc2c1cnn2-c1ccccc1	-2.3	·	7.5	66.7*	4.4	22.9
O=C(NCCO)Nc1ccc2nc(-c3ccco3)c(-c3ccco3)nc2c1	·	10.8	·	·	·	·
COc1ccc(CNC(=O)CS(=O)Cc2nc(-c3ccccc3C)oc2C)cc1 (stereo unspecified)	·	·	4.6	67.3*	0.4	-1.1
C/C(=N\NC(=O)C(C)n1nc(C)c([N+](=O)[O-])c1C)c1ccccc1O (stereo unspecified)	·	1.3	·	·	·	·
COCCNC(=O)c1ccc(N(C)S(=O)(=O)c2ccc(OC)c(OC)c2)cc1	-1.5	99.9*	4.2	-14.5	-3.1	-18.7
Cc1ccc(C(=O)NNC(=O)C2CCN(c3nccc(C)n3)CC2)cc1	3.6	·	1.1	-13.4	-0.8	12.6
N#C/C(=C/c1ccc(N2CCCC2)c([N+](=O)[O-])c1)c1nc2ccccc2[nH]1	9.1	-9.3	45.0*	-6.2	11.7	-40.0
CCCCN(C(=O)c1cc2ccccc2o1)c1c(N)n(CCC)c(=O)[nH]c1=O	·	-14.7	·	·	·	·
COc1ccc(CCNC(=O)COc2ncnc3cc([N+](=O)[O-])ccc23)cc1	·	74.1*	·	·	·	·
C=CCOc1cccc(C2C(C(=O)c3ccc(C)o3)=C(O)C(=O)N2c2nccs2)c1 (stereo unspecified)	-2.4	-42.4	78.3*	-9.0	-5.1	4.9
COc1cccc2cc(-c3nc(-c4cccs4)cs3)c(=O)oc12	-21.1	·	14.6	-4.3	3.6	-2.1
CC(=O)N1CCN(C2=Nc3cccc4cccc2c34)CC1	·	-22.0	·	·	·	·
Cc1ccc(-n2ncc3c(SCC(=O)Nc4cc(C)on4)ncnc32)c(C)c1	·	-3.0	·	·	·	·
Cn1c(C(=O)NCc2cccs2)cc2c(=O)n(C)c3ccccc3c21	4.0	-6.2	-2.5	-22.2	-9.3	-18.1

Screens deposited in PubChem by several laboratories.
